From ChEMBL document CHEMBL1156604 (Bioorg Med Chem Lett, 2008) come the findings set out here.

Test [1] addresses Kappa-type opioid receptor (Homo sapiens, UniProt P41145). In words: Displacement of [3H]U69593 from human kappa opioid receptor expressed in CHO cell membrane. The format is cell membranes. In short, it runs like this:
(§1)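 Compounds were tested as hydrochloride salts in competition binding against the tritiated radioligand on CHO cell membranes. Ki values are given ± SEM.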
In general terms: Displacement assays read how much labelled ligand stays bound in the presence of the test substance.

The species named for test [2] is Homo sapiens. Nature of the test: Selectivity ratio of Ki for human mu opioid receptor to Ki for human delta opioid receptor.
The target of another test is Mu-type opioid receptor (Homo sapiens, UniProt P35372). In words: Displacement of [3H]DAMGO from human mu opioid receptor expressed in CHO cell membrane. The format is cell membranes.
Test [3] deals with Delta-type opioid receptor (Homo sapiens, UniProt P41143). Nature of the test: Displacement of [3H]Naltindole from human delta opioid receptor expressed in CHO cell membrane. The test is classed as cell membranes. In short, it runs like this:
as §1

Test [4] is filed under the species Homo sapiens. Nature of the test: Selectivity ratio of Ki for human mu opioid receptor to Ki for human kappa opioid receptor.
Test [5] is filed under the species Homo sapiens. Nature of the test: Selectivity ratio of Ki for human kappa opioid receptor to Ki for human delta opioid receptor.

pKi: −log10 of the molar value.

Kappa-type opioid receptor, sequence (P41145 whole entry): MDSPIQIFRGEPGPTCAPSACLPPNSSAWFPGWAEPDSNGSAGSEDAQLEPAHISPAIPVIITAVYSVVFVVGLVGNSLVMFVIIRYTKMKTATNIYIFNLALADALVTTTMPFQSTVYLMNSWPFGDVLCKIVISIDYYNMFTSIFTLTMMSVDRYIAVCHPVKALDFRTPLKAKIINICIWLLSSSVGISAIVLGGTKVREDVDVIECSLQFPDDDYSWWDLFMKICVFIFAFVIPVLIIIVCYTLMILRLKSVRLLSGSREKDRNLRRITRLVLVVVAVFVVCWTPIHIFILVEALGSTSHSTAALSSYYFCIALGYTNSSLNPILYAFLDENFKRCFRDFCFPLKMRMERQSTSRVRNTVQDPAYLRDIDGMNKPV
Delta-type opioid receptor, sequence (P41143 whole entry): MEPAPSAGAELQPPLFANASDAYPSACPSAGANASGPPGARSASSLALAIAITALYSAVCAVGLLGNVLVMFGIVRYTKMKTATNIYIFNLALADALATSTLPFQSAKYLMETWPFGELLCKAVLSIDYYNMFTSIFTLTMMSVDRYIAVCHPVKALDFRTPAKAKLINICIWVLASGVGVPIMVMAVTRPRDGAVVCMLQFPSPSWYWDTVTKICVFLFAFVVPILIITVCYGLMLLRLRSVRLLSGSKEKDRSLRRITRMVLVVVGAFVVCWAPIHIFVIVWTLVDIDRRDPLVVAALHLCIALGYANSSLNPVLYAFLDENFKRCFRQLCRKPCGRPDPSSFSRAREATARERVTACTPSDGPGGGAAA
Mu-type opioid receptor, sequence (P35372 whole entry): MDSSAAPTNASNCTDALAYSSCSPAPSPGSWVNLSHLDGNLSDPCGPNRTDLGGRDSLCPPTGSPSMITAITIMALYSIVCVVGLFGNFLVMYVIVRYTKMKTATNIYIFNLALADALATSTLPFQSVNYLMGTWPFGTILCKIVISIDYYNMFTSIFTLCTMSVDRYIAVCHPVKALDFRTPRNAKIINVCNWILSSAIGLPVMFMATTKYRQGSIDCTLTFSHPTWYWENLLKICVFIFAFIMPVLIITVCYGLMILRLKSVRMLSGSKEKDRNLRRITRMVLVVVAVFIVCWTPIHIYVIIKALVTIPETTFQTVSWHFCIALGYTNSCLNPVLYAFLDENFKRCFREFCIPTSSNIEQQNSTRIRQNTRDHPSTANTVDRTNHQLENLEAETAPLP

By pKi is commonly meant −log10 of the Ki, conventionally taken in molar units. A lower pKi goes with a high Ki. Take `COc1ccc(CC(=O)Oc2ccc3c(c2)[C@@]24CCCC[C@@]2(O)[C@@H](C3)N(CC2CCC2)CC4)cc1`: the negative-log Ki (pKi) in test [1] was 9.68; at Mu-type opioid receptor it was 9.66; in test [3], 7.64. The Ratio Ki in the test filed under Homo sapiens [2] amounted to 110; in the test filed under Homo sapiens [4], 1; in the test filed under Homo sapiens [5], 1.
Turning to `NC(=O)COc1ccc2c(c1)[C@@]13CCCC[C@@]1(O)[C@@H](C2)N(CC1CCC1)CC3`, the pKi in test [1] is 7.17; at Mu-type opioid receptor, 7.26; in test [3], 6.12. The Ratio Ki in the test filed under Homo sapiens [2] was 11; in the test filed under Homo sapiens [4], 1.2; in the test listed under Homo sapiens [5], 1.
For `O=C(Oc1ccc2c(c1)[C@@]13CCCC[C@@]1(O)[C@@H](C2)N(CC1CCC1)CC3)c1ccc(-c2ccccc2)cc1`, the pKi in test [1] is 7.74; at Mu-type opioid receptor, 7.82; in test [3], 6.16. Also, the Ratio Ki turned out to be 46 in the test listed under Homo sapiens [2], 1 in the test filed under Homo sapiens [4] and 1 in the test filed under Homo sapiens [5].
In the case of `O=C(Cc1ccc(-c2ccccc2)cc1)Oc1ccc2c(c1)[C@@]13CCCC[C@@]1(O)[C@@H](C2)N(CC1CCC1)CC3`, the pKi in test [1] was 9.06; at Mu-type opioid receptor, 8.57; in test [3] it was 6.72. Besides, the Ratio Ki in the test filed under Homo sapiens [2] is 218; in the test filed under Homo sapiens [4] it was 1; in the test filed under Homo sapiens [5], 3.1.
Consider `O=C(COc1ccccc1)Oc1ccc2c(c1)[C@@]13CCCC[C@@]1(O)[C@@H](C2)N(CC1CCC1)CC3`, for which the results for the pKi (in test [1]; on Mu-type opioid receptor; in test [3]) were 10.32, 10.21 and 7.66, respectively. In addition, the Ratio Ki in the test filed under Homo sapiens [2] turned out to be 458; in the test listed under Homo sapiens [4], 1; in the test filed under Homo sapiens [5], 1.3.
For the compound `O[C@@]12CCCC[C@@]13CCN(CC1CCC1)[C@@H]2Cc1ccc(OCc2ccccc2)cc13`, the figures for the pKi (in test [1]; at Mu-type opioid receptor; in test [3]) were 7.55, 7.68 and 6.17, respectively. The Ratio Ki was found to be 32 in the test filed under Homo sapiens [2], 1.3 in the test listed under Homo sapiens [4] and 1 in the test listed under Homo sapiens [5].
As for `C[C@H]1[C@H]2Cc3ccc(C(=O)N(C)CCc4ccc(-c5ccccc5)cc4)cc3[C@@]1(C)CCN2CC1CC1`, the negative-log Ki (pKi) is 7.96 in test [1], 8.17 at Mu-type opioid receptor and 7.92 in test [3]. In addition, the Ratio Ki amounted to 1.8 in the test filed under Homo sapiens [2], 1.6 in the test listed under Homo sapiens [4] and 1 in the test filed under Homo sapiens [5].
`O[C@@]12CCCC[C@@]13CCN(CC1CCC1)[C@@H]2Cc1ccc(OCCc2ccccc2)cc13`: the pKi is 8.05 in test [1], 8.00 on Mu-type opioid receptor and 6.30 in test [3]. The Ratio Ki in the test filed under Homo sapiens [2] was determined as 56; in the test filed under Homo sapiens [4], 1; in the test listed under Homo sapiens [5], 1.
Turning to `OCCCOc1ccc2c(c1)[C@@]13CCCC[C@@]1(O)[C@@H](C2)N(CC1CCC1)CC3`, the pKi is 8.07 in test [1], 7.74 on Mu-type opioid receptor and 6.31 in test [3]. The Ratio Ki stood at 57 in the test listed under Homo sapiens [2], 1 in the test filed under Homo sapiens [4] and 2.1 in the test filed under Homo sapiens [5].
With `Cc1ccc(C(C)C(=O)Oc2ccc3c(c2)[C@@]24CCCC[C@@]2(O)[C@@H](C3)N(CC2CCC2)CC4)cc1` (some centres undefined), the results for the pKi (in test [1]; at Mu-type opioid receptor; in test [3]) were 8.89, 8.64 and 7.02, respectively. Also, the Ratio Ki in the test listed under Homo sapiens [2] was 74; in the test listed under Homo sapiens [4], 1; in the test filed under Homo sapiens [5], 1.9.
With `O=C(Cc1ccccc1)Oc1ccc2c(c1)[C@@]13CCCC[C@@]1(O)[C@@H](C2)N(CC1CCC1)CC3`, the pKi was 9.32 in test [1], 9.49 at Mu-type opioid receptor and 7.20 in test [3]. Moreover, the Ratio Ki in the test filed under Homo sapiens [2] worked out at 197; in the test listed under Homo sapiens [4] it was 1.5; in the test listed under Homo sapiens [5], 1.
As for `Nc1ccc(Oc2ccc3c(c2)[C@@]24CCCC[C@@]2(O)[C@@H](C3)N(CC2CCC2)CC4)cc1`, the pKi in test [1] was 8.28; on Mu-type opioid receptor, 8.41; in test [3], 6.03. The Ratio Ki in the test filed under Homo sapiens [2] stood at 240; in the test filed under Homo sapiens [4], 1.3; in the test listed under Homo sapiens [5], 1.
In the case of `O=[N+]([O-])c1ccc(Oc2ccc3c(c2)[C@@]24CCCC[C@@]2(O)[C@@H](C3)N(CC2CCC2)CC4)cc1`, the results for the pKi (in test [1]; on Mu-type opioid receptor; in test [3]) were 7.55, 7.80 and 5.82, respectively. For the same compound, the Ratio Ki came out at 94 in the test listed under Homo sapiens [2], 1.8 in the test listed under Homo sapiens [4] and 1 in the test listed under Homo sapiens [5].
With `Oc1ccc2c(c1)[C@@]13CCCC[C@@]1(O)[C@@H](C2)N(CC1CCC1)CC3` [BUTORPHANOL], the pKi in test [1] was 9.92.
